Values after ≈ are worked out from the molar mass of the structure shown.
Test system: Brain
Test: Antioxidant activity in Wistar rat brain assessed as reduction in glutathione content
Type: functional, tissue-based
Conditions: not given
Method in brief: (§1)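 Wistar rat brain was homogenised 1:40 (w/v) in 0.1 M phosphate buffer, pH 7.4, with 1 mM EDTA. Total glutathione (GSH + GSSG) and reduced GSH were assayed spectrophotometrically from optical density, using net rate against a standard-curve slope and intercept, times a dilution factor. Homogenate protein was measured by the Lowry method.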

Point of comparison: `COc1ccc2c3c1O[C@H]1C[C@@H](OP(=O)(NCCN)N(CCCl)CCCl)C=C[C@@]31CCN(C)C2` (stereo not given in full), EC50 2.43 µg/mL (≈ 4.56 µM). Against it:
- COc1ccc2c3c1O[C@H]1C[C@@H](OP(=O)(OCCO)Oc4ccc([N+](=O)[O-])cc4)C=C[C@@]31CCN(C)C2 (stereo not given in full) — within 1.5-fold, 2.82 µg/mL (≈ 5.3 µM)

Test system: Brain
Test: Antioxidant activity in Wistar rat brain assessed as glutathione content
Type: functional
Conditions: not given
Method in brief: as §1

Point of comparison: `COc1ccc2c3c1O[C@H]1C[C@@H](OP(=O)(NCCN)N(CCCl)CCCl)C=C[C@@]31CCN(C)C2` (stereo not given in full), Activity 4.84 µg/mL. Against it:
- COc1ccc2c3c1O[C@H]1C[C@@H](OP(=O)(OCCO)Oc4ccc([N+](=O)[O-])cc4)C=C[C@@]31CCN(C)C2 (stereo not given in full) — within 1.5-fold, 5.21 µg/mL

Target: not listed separately
Test: Inhibition of superoxide dismutase in Wistar rat brain
Type: tissue-based
Conditions: not given

Point of comparison: `COc1ccc2c3c1O[C@H]1C[C@@H](OP(=O)(NCCN)N(CCCl)CCCl)C=C[C@@]31CCN(C)C2` (stereo not given in full), EC50 2.77 µg/mL (≈ 5.19 µM). Against it:
- COc1ccc2c3c1O[C@H]1C[C@@H](OP(=O)(OCCO)Oc4ccc([N+](=O)[O-])cc4)C=C[C@@]31CCN(C)C2 (stereo not given in full) — within 1.5-fold, 3.28 µg/mL (≈ 6.16 µM)

Test system: Staphylococcus aureus
Test: Antibacterial activity against Staphylococcus aureus at 2 mg/mL after 18 hrs by disc diffusion assay
Type: functional
Conditions: read-out: IZ
Method in brief: (§2)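 Bacteria were grown in nutrient broth at 37 °C for 18 h on a rotary shaker at 150 rpm. Compounds were dissolved in DMF. Nutrient agar plates were dried at 35–36 °C for about 30 min, and test strains were spread on the surface. Discs were applied, and plates were inverted and incubated at 37 °C. A DMF blank was run.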

Point of comparison: `COc1ccc2c3c1O[C@H]1C[C@@H](OP(=O)(NCCN)N(CCCl)CCCl)C=C[C@@]31CCN(C)C2` (stereo not given in full), zone of inhibition at 2000 µg/mL 3.51 mm. Against it:
- COc1ccc2c3c1O[C@H]1C[C@@H](OP(=O)(OCCO)Oc4ccc([N+](=O)[O-])cc4)C=C[C@@]31CCN(C)C2 (stereo not given in full) — higher, 4.27 mm

Test system: Bacillus subtilis
Test: Antibacterial activity against Bacillus subtilis at 2 mg/mL after 18 hrs by disc diffusion assay
Type: functional
Conditions: read-out: IZ
Method in brief: as §2

Point of comparison: `COc1ccc2c3c1O[C@H]1C[C@@H](OP(=O)(NCCN)N(CCCl)CCCl)C=C[C@@]31CCN(C)C2` (stereo not given in full), zone of inhibition at 2000 µg/mL 3.9 mm. Against it:
- COc1ccc2c3c1O[C@H]1C[C@@H](OP(=O)(OCCO)Oc4ccc([N+](=O)[O-])cc4)C=C[C@@]31CCN(C)C2 (stereo not given in full) — lower, 3.71 mm

Test system: Escherichia coli
Test: Antibacterial activity against Escherichia coli at 2 mg/mL after 18 hrs by disc diffusion assay
Type: functional
Conditions: read-out: IZ
Method in brief: as §2

Point of comparison: `COc1ccc2c3c1O[C@H]1C[C@@H](OP(=O)(NCCN)N(CCCl)CCCl)C=C[C@@]31CCN(C)C2` (stereo not given in full), zone of inhibition at 2000 µg/mL 4.9 mm. Against it:
- COc1ccc2c3c1O[C@H]1C[C@@H](OP(=O)(OCCO)Oc4ccc([N+](=O)[O-])cc4)C=C[C@@]31CCN(C)C2 (stereo not given in full) — higher, 5.01 mm

Test system: Brain
Test: Antioxidant activity in Wistar rat brain assessed as superoxide dismutase content
Type: functional
Conditions: not given

Point of comparison: `COc1ccc2c3c1O[C@H]1C[C@@H](OP(=O)(NCCN)N(CCCl)CCCl)C=C[C@@]31CCN(C)C2` (stereo not given in full), Activity 30.29 µg/mL. Against it:
- COc1ccc2c3c1O[C@H]1C[C@@H](OP(=O)(OCCO)Oc4ccc([N+](=O)[O-])cc4)C=C[C@@]31CCN(C)C2 (stereo not given in full) — within 1.5-fold, 29.41 µg/mL

Target: T1, Catalase (Rattus norvegicus, UniProt P04762)
T1 sequence (P04762 whole entry): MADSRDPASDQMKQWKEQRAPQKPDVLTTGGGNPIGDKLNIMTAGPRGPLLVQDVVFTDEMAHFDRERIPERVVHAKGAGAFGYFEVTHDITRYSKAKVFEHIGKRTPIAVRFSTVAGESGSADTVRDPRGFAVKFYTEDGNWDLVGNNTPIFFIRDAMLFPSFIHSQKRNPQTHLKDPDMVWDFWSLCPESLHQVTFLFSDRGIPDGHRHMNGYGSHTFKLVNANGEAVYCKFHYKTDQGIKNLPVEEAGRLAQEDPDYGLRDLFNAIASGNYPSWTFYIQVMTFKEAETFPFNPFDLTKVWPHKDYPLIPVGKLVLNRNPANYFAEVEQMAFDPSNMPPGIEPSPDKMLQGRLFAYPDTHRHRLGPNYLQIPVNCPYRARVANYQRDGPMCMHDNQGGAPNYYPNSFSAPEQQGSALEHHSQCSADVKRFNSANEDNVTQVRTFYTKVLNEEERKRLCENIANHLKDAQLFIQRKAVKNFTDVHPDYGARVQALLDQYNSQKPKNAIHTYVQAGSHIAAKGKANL
Test: Inhibition of catalase in Wistar rat brain
Conditions: not given

Point of comparison: `COc1ccc2c3c1O[C@H]1C[C@@H](OP(=O)(OCCO)Oc4ccc([N+](=O)[O-])cc4)C=C[C@@]31CCN(C)C2` (stereo not given in full), EC50 3.28 µg/mL (≈ 6.16 µM). Against it:
- COc1ccc2c3c1O[C@H]1C[C@@H](OP(=O)(NCCN)N(CCCl)CCCl)C=C[C@@]31CCN(C)C2 (stereo not given in full) — within 1.5-fold, 2.73 µg/mL (≈ 5.12 µM)

Test system: Brain
Test: Antioxidant activity in Wistar rat brain assessed as lipid peroxidation
Type: functional, tissue-based
Conditions: not given

Point of comparison: `COc1ccc2c3c1O[C@H]1C[C@@H](OP(=O)(NCCN)N(CCCl)CCCl)C=C[C@@]31CCN(C)C2` (stereo not given in full), Activity 72.5 µg/mL. Against it:
- COc1ccc2c3c1O[C@H]1C[C@@H](OP(=O)(OCCO)Oc4ccc([N+](=O)[O-])cc4)C=C[C@@]31CCN(C)C2 (stereo not given in full) — within 1.5-fold, 72.1 µg/mL

Test system: Klebsiella pneumoniae
Test: Antibacterial activity against Klebsiella pneumoniae after 18 hrs
Type: functional
Conditions: not given

Point of comparison: `COc1ccc2c3c1O[C@H]1C[C@@H](OP(=O)(NCCN)N(CCCl)CCCl)C=C[C@@]31CCN(C)C2` (stereo not given in full), MIC 0.33 µg/mL (≈ 0.619 µM). Against it:
- COc1ccc2c3c1O[C@H]1C[C@@H](OP(=O)(OCCO)Oc4ccc([N+](=O)[O-])cc4)C=C[C@@]31CCN(C)C2 (stereo not given in full) — within 1.5-fold, 0.39 µg/mL (≈ 0.732 µM)

Test system: Klebsiella pneumoniae
Test: Antibacterial activity against Klebsiella pneumoniae at 2 mg/mL after 18 hrs by disc diffusion assay
Type: functional
Conditions: read-out: IZ
Method in brief: as §2

Point of comparison: `COc1ccc2c3c1O[C@H]1C[C@@H](OP(=O)(OCCO)Oc4ccc([N+](=O)[O-])cc4)C=C[C@@]31CCN(C)C2` (stereo not given in full), zone of inhibition at 2000 µg/mL 4.96 mm. Against it:
- COc1ccc2c3c1O[C@H]1C[C@@H](OP(=O)(NCCN)N(CCCl)CCCl)C=C[C@@]31CCN(C)C2 (stereo not given in full) — lower, 4.8 mm

Test system: Escherichia coli
Test: Antibacterial activity against Escherichia coli after 18 hrs
Type: functional
Conditions: not given

Point of comparison: `COc1ccc2c3c1O[C@H]1C[C@@H](OP(=O)(OCCO)Oc4ccc([N+](=O)[O-])cc4)C=C[C@@]31CCN(C)C2` (stereo not given in full), MIC 0.67 µg/mL (≈ 1.26 µM). Against it:
- COc1ccc2c3c1O[C@H]1C[C@@H](OP(=O)(NCCN)N(CCCl)CCCl)C=C[C@@]31CCN(C)C2 (stereo not given in full) — within 1.5-fold, 0.55 µg/mL (≈ 1.03 µM)

Test system: Klebsiella pneumoniae
Test: Antibacterial activity against Klebsiella pneumoniae at 1 mg/mL after 18 hrs by disc diffusion assay
Type: functional
Conditions: read-out: IZ
Method in brief: as §2

Point of comparison: `COc1ccc2c3c1O[C@H]1C[C@@H](OP(=O)(OCCO)Oc4ccc([N+](=O)[O-])cc4)C=C[C@@]31CCN(C)C2` (stereo not given in full), zone of inhibition at 1000 µg/mL 2.69 mm. Against it:
- COc1ccc2c3c1O[C@H]1C[C@@H](OP(=O)(NCCN)N(CCCl)CCCl)C=C[C@@]31CCN(C)C2 (stereo not given in full) — higher, 2.89 mm

Test system: Staphylococcus aureus
Test: Antibacterial activity against Staphylococcus aureus after 18 hrs
Type: functional
Conditions: not given

Point of comparison: `COc1ccc2c3c1O[C@H]1C[C@@H](OP(=O)(OCCO)Oc4ccc([N+](=O)[O-])cc4)C=C[C@@]31CCN(C)C2` (stereo not given in full), MIC 1.09 µg/mL (≈ 2.05 µM). Against it:
- COc1ccc2c3c1O[C@H]1C[C@@H](OP(=O)(NCCN)N(CCCl)CCCl)C=C[C@@]31CCN(C)C2 (stereo not given in full) — 2.2-fold lower, 0.49 µg/mL (≈ 0.919 µM)

Test system: Brain
Test: Antioxidant activity in Wistar rat brain assessed as inhibition of lipid peroxidation
Type: functional, tissue-based
Conditions: not given

Point of comparison: `COc1ccc2c3c1O[C@H]1C[C@@H](OP(=O)(OCCO)Oc4ccc([N+](=O)[O-])cc4)C=C[C@@]31CCN(C)C2` (stereo not given in full), EC50 3.17 µg/mL (≈ 5.95 µM). Against it:
- COc1ccc2c3c1O[C@H]1C[C@@H](OP(=O)(NCCN)N(CCCl)CCCl)C=C[C@@]31CCN(C)C2 (stereo not given in full) — within 1.5-fold, 2.88 µg/mL (≈ 5.4 µM)

Test system: Brain
Test: Antioxidant activity in Wistar rat brain assessed as catalase content
Type: functional
Conditions: not given

Point of comparison: `COc1ccc2c3c1O[C@H]1C[C@@H](OP(=O)(NCCN)N(CCCl)CCCl)C=C[C@@]31CCN(C)C2` (stereo not given in full), Activity 285.48 µg/mL. Against it:
- COc1ccc2c3c1O[C@H]1C[C@@H](OP(=O)(OCCO)Oc4ccc([N+](=O)[O-])cc4)C=C[C@@]31CCN(C)C2 (stereo not given in full) — within 1.5-fold, 286.43 µg/mL

Test system: Escherichia coli
Test: Antibacterial activity against Escherichia coli at 1 mg/mL after 18 hrs by disc diffusion assay
Type: functional
Conditions: read-out: IZ
Method in brief: as §2

Point of comparison: `COc1ccc2c3c1O[C@H]1C[C@@H](OP(=O)(NCCN)N(CCCl)CCCl)C=C[C@@]31CCN(C)C2` (stereo not given in full), zone of inhibition at 1000 µg/mL 2.33 mm. Against it:
- COc1ccc2c3c1O[C@H]1C[C@@H](OP(=O)(OCCO)Oc4ccc([N+](=O)[O-])cc4)C=C[C@@]31CCN(C)C2 (stereo not given in full) — lower, 1.53 mm

Test system: Bacillus subtilis
Test: Antibacterial activity against Bacillus subtilis at 1 mg/mL after 18 hrs by disc diffusion assay
Type: functional
Conditions: read-out: IZ
Method in brief: as §2

Point of comparison: `COc1ccc2c3c1O[C@H]1C[C@@H](OP(=O)(NCCN)N(CCCl)CCCl)C=C[C@@]31CCN(C)C2` (stereo not given in full), zone of inhibition at 1000 µg/mL 1.57 mm. Against it:
- COc1ccc2c3c1O[C@H]1C[C@@H](OP(=O)(OCCO)Oc4ccc([N+](=O)[O-])cc4)C=C[C@@]31CCN(C)C2 (stereo not given in full) — higher, 2.61 mm

Test system: Bacillus subtilis
Test: Antibacterial activity against Bacillus subtilis after 18 hrs
Type: functional
Conditions: not given

Point of comparison: `COc1ccc2c3c1O[C@H]1C[C@@H](OP(=O)(OCCO)Oc4ccc([N+](=O)[O-])cc4)C=C[C@@]31CCN(C)C2` (stereo not given in full), MIC 0.25 µg/mL (≈ 0.469 µM). Against it:
- COc1ccc2c3c1O[C@H]1C[C@@H](OP(=O)(NCCN)N(CCCl)CCCl)C=C[C@@]31CCN(C)C2 (stereo not given in full) — 2.1-fold lower, 0.12 µg/mL (≈ 0.225 µM)

Test system: Staphylococcus aureus
Test: Antibacterial activity against Staphylococcus aureus at 1 mg/mL after 18 hrs by disc diffusion assay
Type: functional
Conditions: read-out: IZ
Method in brief: as §2

Point of comparison: `COc1ccc2c3c1O[C@H]1C[C@@H](OP(=O)(NCCN)N(CCCl)CCCl)C=C[C@@]31CCN(C)C2` (stereo not given in full), zone of inhibition at 1000 µg/mL 2.35 mm. Against it:
- COc1ccc2c3c1O[C@H]1C[C@@H](OP(=O)(OCCO)Oc4ccc([N+](=O)[O-])cc4)C=C[C@@]31CCN(C)C2 (stereo not given in full) — lower, 1.9 mm

Reference: ChEMBL document CHEMBL1154647, “Synthesis, spectral characterization and biological evaluation of phosphorylated derivatives of galanthamine” (Eur J Med Chem, 2010)
